According to article PMC11439047 (Nature Communications, 2024):
Substitutions are numbered along the chain they refer to.

Key:
P2X1 receptor E122A = biological target: T1, P2X1 receptor E122A (Homo sapiens, UniProt P51575, E122A); assay: Saturation radioligand binding with [3H]-α,β-methylene ATP
T1 sequence (P51575 1-399 E122A): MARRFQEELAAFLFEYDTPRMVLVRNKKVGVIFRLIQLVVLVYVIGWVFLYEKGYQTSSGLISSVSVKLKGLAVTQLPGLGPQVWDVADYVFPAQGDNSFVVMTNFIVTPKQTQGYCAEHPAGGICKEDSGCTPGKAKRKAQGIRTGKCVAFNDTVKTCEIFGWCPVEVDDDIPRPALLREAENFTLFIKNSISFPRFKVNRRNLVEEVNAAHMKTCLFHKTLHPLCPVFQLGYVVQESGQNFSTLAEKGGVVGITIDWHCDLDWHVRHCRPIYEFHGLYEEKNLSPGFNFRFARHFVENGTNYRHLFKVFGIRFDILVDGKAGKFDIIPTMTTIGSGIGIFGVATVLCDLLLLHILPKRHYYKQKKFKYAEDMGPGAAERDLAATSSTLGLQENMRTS

P2X1 receptor R139P = biological target: T2, P2X1 receptor R139P (Homo sapiens, UniProt P51575, R139P); assay: Calcium ion influx assay; format: cell-based; conditions: maximal α,β-methylene ATP
T2 sequence (P51575 1-399 R139P): T1 sequence (P51575 1-399 E122A) with A122E, R139P

P2X1 receptor M214A = biological target: T3, P2X1 receptor M214A (Homo sapiens, UniProt P51575, M214A); assay: Calcium ion influx assay; format: cell-based
T3 sequence (P51575 1-399 M214A): T1 sequence (P51575 1-399 E122A) with A122E, M214A

P2X1 receptor L218T = biological target: T4, P2X1 receptor L218T (Homo sapiens, UniProt P51575, L218T); assay: Saturation radioligand binding with [3H]-α,β-methylene ATP
T4 sequence (P51575 1-399 L218T): T1 sequence (P51575 1-399 E122A) with A122E, L218T
Summary of the method: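 Whole HEK293 Flp-In T-REx cells stably expressing receptor, tetracycline-induced (150 ng/ml, 2 days), 15,000 cells/well, washed in HEPES binding buffer pH 7.4 with Ca2+/Mg2+. Increasing [3H]-α,β-methylene ATP added, 3 h room temperature with gentle agitation; non-specific binding with 10 μM ATP. Ice-cold 0.9% NaCl washes, scintillation counting (CCPM). Specific binding fitted one-site; values above 300 nM termed not defined.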

fold decrease in potency compared to WT-P2X1 (P2X1 receptor M214A): 7 fold
binding affinity compared to WT-P2X1 (P2X1 receptor L218T): similar
Structure (SMILES): Nc1ncnc2c1ncn2[C@@H]1O[C@H](COP(=O)(O)CP(=O)(O)OP(=O)(O)O)[C@@H](O)[C@H]1O [α,β-methylene ATP]
binding affinity compared to WT-P2X1 (P2X1 receptor E122A): beyond the threshold that could be accurately measured
desensitisation rate compared to WT-P2X1 (P2X1 receptor R139P): significantly slowed the desensitisation rate
desensitisation rate compared to WT-P2X1 (P2X1 receptor M214A; maximal α,β-methylene ATP): significantly slowed the desensitisation rate
